The text below walks through data of ChEMBL document CHEMBL1133101, “7-Methyl-6,7,8,9,14,15-hexahydro-5H-benz[d]indolo[2,3-g]azecine: a new heterocyclic system and a new lead compound for dopamine receptor antagonists” (J Med Chem, 2000).

Assay [1] concerns the target Sodium-dependent serotonin transporter (Homo sapiens) (UniProt P31645). The experiment in a line: % Decrease of 5-HT carrier-receptor -bound radioactivity using paroxetine as a radioligand. On the set-up: concentration or dose not given beside the values. The essentials:
(§1)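 Preliminary screen of receptors isolated from rat or pig tissues, run with minor changes to standard procedures. Each compound was tested at a single fixed concentration for each receptor. The read-out was the percent decrease in binding of the named radioligand.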

In assay [2] the target is T1, Adrenergic receptor alpha-1 (Homo sapiens, UniProt P35348+P25100+P35368).
T1 sequence (P35348 whole entry): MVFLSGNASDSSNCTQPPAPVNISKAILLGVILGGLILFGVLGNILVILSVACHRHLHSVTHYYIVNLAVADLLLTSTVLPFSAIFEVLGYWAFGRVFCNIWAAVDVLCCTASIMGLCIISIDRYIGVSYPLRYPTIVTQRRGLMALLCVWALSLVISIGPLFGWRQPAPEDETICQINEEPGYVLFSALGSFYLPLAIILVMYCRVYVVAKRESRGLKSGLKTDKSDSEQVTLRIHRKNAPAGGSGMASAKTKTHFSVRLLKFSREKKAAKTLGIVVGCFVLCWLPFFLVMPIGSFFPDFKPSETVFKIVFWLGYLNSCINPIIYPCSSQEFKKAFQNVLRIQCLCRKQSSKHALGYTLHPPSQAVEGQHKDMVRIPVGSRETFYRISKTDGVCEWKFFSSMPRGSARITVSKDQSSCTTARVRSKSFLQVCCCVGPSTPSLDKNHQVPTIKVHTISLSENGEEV
T1 sequence (P25100 whole entry): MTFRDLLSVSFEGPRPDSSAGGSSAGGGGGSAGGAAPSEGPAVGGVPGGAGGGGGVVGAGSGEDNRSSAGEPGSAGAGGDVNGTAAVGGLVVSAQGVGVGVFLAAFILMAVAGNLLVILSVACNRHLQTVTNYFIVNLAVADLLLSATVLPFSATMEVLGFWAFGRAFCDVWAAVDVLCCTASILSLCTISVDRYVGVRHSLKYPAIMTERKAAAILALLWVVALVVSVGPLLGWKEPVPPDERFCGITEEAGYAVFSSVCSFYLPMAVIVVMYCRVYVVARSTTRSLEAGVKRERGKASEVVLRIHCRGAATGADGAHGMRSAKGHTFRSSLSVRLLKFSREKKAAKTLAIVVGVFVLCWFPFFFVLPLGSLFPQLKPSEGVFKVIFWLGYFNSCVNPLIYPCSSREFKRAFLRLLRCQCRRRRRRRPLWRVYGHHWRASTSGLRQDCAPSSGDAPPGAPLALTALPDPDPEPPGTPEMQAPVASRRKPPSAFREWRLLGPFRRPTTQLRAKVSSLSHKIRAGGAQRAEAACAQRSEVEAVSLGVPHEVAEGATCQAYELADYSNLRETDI
T1 sequence (P35368 whole entry): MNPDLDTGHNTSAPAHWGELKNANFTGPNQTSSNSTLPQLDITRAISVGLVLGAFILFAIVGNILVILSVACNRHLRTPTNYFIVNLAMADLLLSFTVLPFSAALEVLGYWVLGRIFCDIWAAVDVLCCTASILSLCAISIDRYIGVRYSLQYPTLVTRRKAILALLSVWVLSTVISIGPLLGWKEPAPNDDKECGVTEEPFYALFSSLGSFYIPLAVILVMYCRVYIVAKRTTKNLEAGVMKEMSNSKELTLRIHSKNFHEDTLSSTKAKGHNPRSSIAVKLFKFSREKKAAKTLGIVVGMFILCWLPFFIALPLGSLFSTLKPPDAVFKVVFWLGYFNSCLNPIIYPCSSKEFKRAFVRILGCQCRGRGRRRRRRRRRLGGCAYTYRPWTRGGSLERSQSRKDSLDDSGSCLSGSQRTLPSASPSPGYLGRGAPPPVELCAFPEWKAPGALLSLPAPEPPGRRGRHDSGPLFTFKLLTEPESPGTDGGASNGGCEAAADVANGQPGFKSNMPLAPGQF
Kind of assay: Binding affinity against Alpha-1 adrenergic receptor. Format: protein assay.

Assay [3] is described as follows: % Decrease of Phorbol Diester Receptor -bound radioactivity using PDBU as a radioligand. Further details: scale not given: the % may be the effect or the level left. In a few lines: as §1
Assay [4] addresses Serotonin 2 (5-HT2) receptor (Rattus norvegicus) (UniProt P30994+P08909+P14842). Kind of assay: Percent decrease in 5-hydroxytryptamine 2 receptor binding using ketanserin. Format: protein assay. Further details: scale not given: the % may be the effect or the level left. The essentials: as §1
For assay [5], the target named is Sulfonylurea receptors; K-ATP channels (Homo sapiens) (UniProt Q14654+O60706+Q09428+Q15842). The experiment in a line: Percent inhibition of glibenclamide binding to K+ channel. In kind it is protein-complex assay. Further details: concentration or dose not given beside the values. The essentials:
as §1

Assay [6] can be described thus: % Decrease of adenosine carrier-receptor -bound radioactivity using NBTI as a radioligand. On the set-up: concentration or dose not given beside the values. The essentials:
as §1

The target in assay [7] is Neuronal acetylcholine receptor (Rattus norvegicus) (UniProt P04757+P09483+P12389+P12390+P12392+P43144+Q9JLB5+P12391+P43143+P20420+Q05941). The experiment in a line: % Decrease of Nicotinic acetylcholine receptor-bound radioactivity using cytisine as a radioligand. Format: protein-complex assay. Further details: scale not given: the % may be the effect or the level left. In a few lines:
as §1

The nature of assay [8]: Percent decrease in Bradykinin receptor binding. On the set-up: concentration or dose not given beside the values. The essentials:
as §1

The target of assay [9] is T2, Glutamate receptor ionotropic AMPA (Homo sapiens) (UniProt P48058+P42263+P42262+P42261). The experiment in a line: Percent decrease of Quisqualate receptor binding using AMPA. Format: protein-complex assay. On the set-up: scale not given: the % may be the effect or the level left. In a few lines:
as §1

In assay [10] the target is Serotonin 2 (5-HT2) receptor (Rattus norvegicus, UniProt P30994+P08909+P14842). The experiment in a line: Binding affinity against 5-hydroxytryptamine 2 receptor in rat striatum using [3H]-RP62203. In kind it is tissue-based.
Assay [11] deals with T2, Glutamate receptor ionotropic AMPA (Homo sapiens). Kind of assay: Percent decrease in Quisqualate receptor binding using AMPA. Further details: scale not given: the % may be the effect or the level left. Format: protein-complex assay. In a few lines: as §1
The target of assay [12] is D(1A) dopamine receptor (Rattus norvegicus) (UniProt P18901). Kind of assay: Percent decrease of Dopamine receptor D1 binding using SCH-23390. Further details: scale not given: the % may be the effect or the level left.
Sequence of D(1A) dopamine receptor (Rattus norvegicus) (P18901 whole entry, looked up): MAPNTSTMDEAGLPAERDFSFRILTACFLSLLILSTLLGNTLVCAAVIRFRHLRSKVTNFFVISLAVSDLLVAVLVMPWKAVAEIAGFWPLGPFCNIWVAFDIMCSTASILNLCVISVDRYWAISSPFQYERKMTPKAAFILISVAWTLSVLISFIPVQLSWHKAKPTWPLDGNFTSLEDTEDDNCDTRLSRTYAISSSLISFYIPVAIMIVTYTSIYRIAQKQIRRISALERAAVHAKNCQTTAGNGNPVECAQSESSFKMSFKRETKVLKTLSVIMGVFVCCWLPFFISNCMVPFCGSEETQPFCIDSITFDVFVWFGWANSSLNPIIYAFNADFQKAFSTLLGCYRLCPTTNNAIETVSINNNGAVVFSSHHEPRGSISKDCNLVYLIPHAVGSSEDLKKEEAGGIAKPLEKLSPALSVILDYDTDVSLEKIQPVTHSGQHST
Another assay deals with D(2) dopamine receptor (Rattus norvegicus, UniProt P61169). The experiment in a line: Binding affinity against Dopamine receptor D2 of rat striatal mambranes using [3H]spiperone. The essentials:
(§2)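 Rat striatal receptor preparations were used, with [3H]SCH23390 for D1, [3H]spiperone for D2 and [3H]RP62203 for 5-HT2. Ki ([…]) was derived from competitive displacement of the radioligand, with n = 3–7.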

In another assay the target is D(1A) dopamine receptor (Rattus norvegicus, UniProt P18901). The experiment in a line: Binding affinity against Dopamine receptor D1 of rat striatal receptor using [3H]SCH-23390. In a few lines: as §2
Sequence of D(1A) dopamine receptor (P18901 whole entry): as the sequence (P18901 whole entry, looked up) above
In assay [13] the target is T3, Adenosine receptor A1 (Homo sapiens) (UniProt P30542).
T3 sequence (whole entry): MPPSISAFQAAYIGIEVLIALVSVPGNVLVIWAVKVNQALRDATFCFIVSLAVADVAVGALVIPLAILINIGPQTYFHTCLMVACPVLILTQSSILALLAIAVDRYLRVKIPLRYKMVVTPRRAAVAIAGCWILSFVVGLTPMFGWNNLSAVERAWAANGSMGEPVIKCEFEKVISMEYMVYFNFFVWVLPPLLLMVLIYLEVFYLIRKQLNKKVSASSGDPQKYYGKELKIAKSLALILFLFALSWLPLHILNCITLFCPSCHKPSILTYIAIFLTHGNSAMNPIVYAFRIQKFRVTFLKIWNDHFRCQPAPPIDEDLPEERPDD
The experiment in a line: Percent decrease in Adenosine A1 receptor binding using CPDPX. On the set-up: scale not given: the % may be the effect or the level left.

Sequence of Serotonin 2 (5-HT2) receptor (Rattus norvegicus) (P08909 whole entry, looked up): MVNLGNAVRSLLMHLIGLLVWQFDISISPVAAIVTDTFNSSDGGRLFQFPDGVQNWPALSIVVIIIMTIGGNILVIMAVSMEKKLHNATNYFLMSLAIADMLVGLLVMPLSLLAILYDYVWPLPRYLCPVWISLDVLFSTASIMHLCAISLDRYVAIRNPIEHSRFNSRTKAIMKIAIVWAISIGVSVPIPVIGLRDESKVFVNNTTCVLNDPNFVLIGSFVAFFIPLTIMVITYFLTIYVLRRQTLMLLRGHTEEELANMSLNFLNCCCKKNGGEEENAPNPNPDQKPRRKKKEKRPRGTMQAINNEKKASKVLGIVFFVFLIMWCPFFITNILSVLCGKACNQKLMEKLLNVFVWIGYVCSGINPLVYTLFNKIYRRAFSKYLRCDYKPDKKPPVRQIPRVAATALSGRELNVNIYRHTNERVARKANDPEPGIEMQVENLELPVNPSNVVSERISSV
Sequence of Serotonin 2 (5-HT2) receptor (Rattus norvegicus) (P14842 whole entry, looked up): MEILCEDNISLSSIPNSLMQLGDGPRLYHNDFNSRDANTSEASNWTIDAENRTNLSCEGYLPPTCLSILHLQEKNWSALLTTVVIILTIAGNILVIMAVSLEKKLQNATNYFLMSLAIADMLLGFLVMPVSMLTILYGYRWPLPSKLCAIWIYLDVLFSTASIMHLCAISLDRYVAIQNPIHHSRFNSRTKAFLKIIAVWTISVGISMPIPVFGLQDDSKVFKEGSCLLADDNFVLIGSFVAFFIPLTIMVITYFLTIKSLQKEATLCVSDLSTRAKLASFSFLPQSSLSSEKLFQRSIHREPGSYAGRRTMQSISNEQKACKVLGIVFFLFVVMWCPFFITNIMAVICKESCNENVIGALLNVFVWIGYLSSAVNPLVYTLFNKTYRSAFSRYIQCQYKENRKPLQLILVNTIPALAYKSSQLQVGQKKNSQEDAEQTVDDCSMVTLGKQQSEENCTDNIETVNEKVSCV
Sequence of Serotonin 2 (5-HT2) receptor (Rattus norvegicus) (P30994 whole entry, looked up): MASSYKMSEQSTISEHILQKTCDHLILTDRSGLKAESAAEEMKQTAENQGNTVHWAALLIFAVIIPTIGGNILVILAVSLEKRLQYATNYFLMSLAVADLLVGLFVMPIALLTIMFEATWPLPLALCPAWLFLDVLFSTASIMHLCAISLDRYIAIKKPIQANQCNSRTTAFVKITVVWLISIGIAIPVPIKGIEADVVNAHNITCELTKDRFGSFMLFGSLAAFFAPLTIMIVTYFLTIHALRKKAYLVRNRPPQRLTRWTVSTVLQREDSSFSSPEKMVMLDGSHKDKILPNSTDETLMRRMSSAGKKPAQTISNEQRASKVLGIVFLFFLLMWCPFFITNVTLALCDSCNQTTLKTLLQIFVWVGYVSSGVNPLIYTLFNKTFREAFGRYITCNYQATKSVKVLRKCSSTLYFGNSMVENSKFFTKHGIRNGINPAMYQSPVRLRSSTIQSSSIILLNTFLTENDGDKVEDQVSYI
Sequence of Sodium-dependent serotonin transporter (Homo sapiens) (P31645 whole entry, looked up): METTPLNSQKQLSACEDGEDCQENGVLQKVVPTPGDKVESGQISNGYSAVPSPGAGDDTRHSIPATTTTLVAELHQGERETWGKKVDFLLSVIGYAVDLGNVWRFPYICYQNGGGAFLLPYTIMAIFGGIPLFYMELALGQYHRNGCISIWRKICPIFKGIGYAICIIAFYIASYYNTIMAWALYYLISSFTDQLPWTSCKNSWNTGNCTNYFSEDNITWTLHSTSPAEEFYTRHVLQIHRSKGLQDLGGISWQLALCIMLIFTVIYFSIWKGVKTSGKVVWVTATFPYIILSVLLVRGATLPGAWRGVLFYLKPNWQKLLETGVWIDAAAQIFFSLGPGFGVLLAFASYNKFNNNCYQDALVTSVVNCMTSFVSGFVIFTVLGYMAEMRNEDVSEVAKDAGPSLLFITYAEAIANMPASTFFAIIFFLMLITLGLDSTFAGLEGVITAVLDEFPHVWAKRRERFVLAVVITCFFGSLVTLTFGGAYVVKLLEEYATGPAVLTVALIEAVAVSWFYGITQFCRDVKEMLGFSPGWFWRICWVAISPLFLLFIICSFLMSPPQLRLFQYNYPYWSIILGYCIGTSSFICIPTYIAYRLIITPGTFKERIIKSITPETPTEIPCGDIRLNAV
Sequence of D(2) dopamine receptor (P61169 whole entry): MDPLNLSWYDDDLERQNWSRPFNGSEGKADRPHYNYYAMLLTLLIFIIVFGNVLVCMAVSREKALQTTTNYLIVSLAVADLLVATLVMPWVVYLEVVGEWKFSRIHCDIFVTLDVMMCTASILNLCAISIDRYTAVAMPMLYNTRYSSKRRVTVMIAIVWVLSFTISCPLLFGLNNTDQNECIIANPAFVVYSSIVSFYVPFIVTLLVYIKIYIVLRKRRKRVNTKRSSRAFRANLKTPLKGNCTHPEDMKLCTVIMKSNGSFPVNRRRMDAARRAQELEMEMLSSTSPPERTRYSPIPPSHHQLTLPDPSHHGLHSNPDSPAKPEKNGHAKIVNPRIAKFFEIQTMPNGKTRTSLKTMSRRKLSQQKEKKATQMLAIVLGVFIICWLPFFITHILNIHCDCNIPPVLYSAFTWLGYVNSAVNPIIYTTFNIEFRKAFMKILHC

With `c1ccc2c3c([nH]c2c1)C1c2[nH]c4ccccc4c2CCN1CC3`, the Activity in [1] is -45%; in [3], -15%; in assay [4], -52%; in [5], 7%; in assay [6], 1%; in [7], 1%. Also, the figures for the Activity in assay [8] and in assay [9] were 2% and -1%, respectively. In addition, the Ki in [2] was 76 nM.
Consider `c1ccc2c(c1)CCN1CCc3c([nH]c4ccccc34)C21` (stereo not given), for which the Activity in assay [1] is -32%; in assay [3], -6%; in [4] it was -41%; in [5], 12%; in assay [6], -29%; in assay [7] it was 0%. The Activity is -2% in assay [8] and 3% in assay [9]. The Ki in assay [2] is 79 nM.
Take `CN1CCc2ccccc2Cc2[nH]c3ccccc3c2CC1`: the Activity is -8% in assay [1]; 0% in assay [3]; -3% in assay [11]; -99% in assay [12]; 10% in assay [5]; -14% in assay [6]. Moreover, the values for the Activity in assay [7], in [8] and in assay [13] were -3%, -2% and 5%, respectively. Further, the Ki turned out to be 11 nM in assay [2], 20 nM in assay [10], 6 nM on D(2) dopamine receptor and 0.08 nM at D(1A) dopamine receptor.
As for `COc1cc2c(cc1OC)C1c3[nH]c4ccccc4c3CCN1CC2` (stereo not given), the Activity in [1] is -8%; in assay [3], -9%; in [4], -32%; in assay [5], 11%; in assay [6], -17%; in assay [7], -4%. For the same compound, the Activity in assay [8] was 9%; in assay [9], -1%. Moreover, in assay [2], the Ki was determined as 17 nM.
